# mABHD4 FP: inhibitors of mouse ABHD4; Q8VD66; purified mABHD4, FP-Rh probe fluorescence polarization; inhibition, % at 8.92 µM; 370,000 tested, 0.54% active; AID 720543;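 active means inhibition exceeding the mean over every tested compound plus 3 SD, cut at about 30% in these data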;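 further: 0% = plate median of compound wells and 100% = S159A mutant with DMSO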
#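 Assay system: mABHD4 protein; medium: HEPES pH 7.0, NaCl, Pluronic buffer; dosing: 8.92 µM, single dose; schedule: 45 min + 60 min at 25 °C; signal: FP readout, ex 525 nm / em 598 nm; read-out: normalized percent inhibition of probe labeling; repeats: single replicate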
# HTRA1 inhibitor: blocks human HTRA1 serine peptidase; Q92743; recombinant HTRA1, FP-rhodamine activity-based probe, fluorescence polarization; inhibition, % at 5.96 µM; 340,000 tested, 0.5% active; in the data active means inhibition above about 36%;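 further: 0% = enzyme with DMSO and 100% = wells lacking enzyme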
# Target sequence (Q92743 whole entry, looked up): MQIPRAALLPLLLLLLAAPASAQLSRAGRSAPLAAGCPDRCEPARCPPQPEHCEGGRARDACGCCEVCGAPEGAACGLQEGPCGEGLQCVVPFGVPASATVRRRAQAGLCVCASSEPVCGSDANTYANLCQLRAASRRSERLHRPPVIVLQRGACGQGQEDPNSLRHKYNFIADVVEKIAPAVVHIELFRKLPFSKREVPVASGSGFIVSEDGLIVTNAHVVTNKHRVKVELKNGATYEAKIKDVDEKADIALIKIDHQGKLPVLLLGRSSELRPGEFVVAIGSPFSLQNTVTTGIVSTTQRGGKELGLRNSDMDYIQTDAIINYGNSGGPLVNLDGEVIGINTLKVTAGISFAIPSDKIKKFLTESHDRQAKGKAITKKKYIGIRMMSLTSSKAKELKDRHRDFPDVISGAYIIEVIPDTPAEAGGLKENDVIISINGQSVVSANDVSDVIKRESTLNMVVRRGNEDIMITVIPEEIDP
# SIAE inh: inhibitors of human sialic acid acetylesterase SIAE; Q9HAT2; SIAE FP-Rh probe binding, fluorescence polarization; inhibition, % at 9.66 µM; 370,000 tested, 0.69% active; AID 1053197;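 active means inhibition above a cutoff: mean of compounds within the control limits plus 3 SD of those, cut at about 17% in these data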;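 further: 0% = plate median of compound wells and 100% = probe without SIAE protein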
# DAGLB inh: diacylglycerol lipase beta (human) inhibition; Q8NCG7; HEK293T DAGLB membrane lysate, EnzChek fluorogenic substrate; inhibition, % at 5.17 µM; 340,000 tested, 0.059% active; in the data active means inhibition above about 34%;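 further: 0% = enzyme with vehicle and 100% = wells lacking enzyme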
# TCR-CD3 inh: human TCR-CD3 binding inhibition; TAMRA-labeled TCR probe fluorescence, biochemical; inhibition, % at 9.4 µM; 360,000 tested, 0.37% active;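 further: recombinant mutant TCR 2C K166C tagged with TAMRA read by polarization; 0% = receptor in buffer alone and 100% = receptor with positive control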
# BSA probe FL: BSA probe counter-screen for TCR-CD3 inhibitors; shares compounds with TCR-CD3 inh; TAMRA-labeled BSA probe fluorescence counterscreen; inhibition, % at 9.4 µM; 1,200 tested, 10% active; AID 652035; in the data active means inhibition above about 23%;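 further: 0% = buffer low control and 100% = reference high control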
# TCR-CD3 conf: confirmation of human TCR-CD3 interaction inhibitors | shares compounds with TCR-CD3 inh | TAMRA-labeled TCR probe fluorescence binding assay | inhibition, % at 9.4 µM | 1,200 tested, 48% active | AID 652036
# ABHD4 confirm: ABHD4 (mouse) inhibition, FP confirmation. shares compounds with mABHD4 FP. purified mABHD4, FP-Rh probe fluorescence polarization. inhibition, % at 8.92 µM. 1,800 tested, 55% active;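 active means mean inhibition across replicates above the hit cutoff set in the primary screen, cut at about 30% in these data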;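 further: 0% = wild-type ABHD4 with DMSO and 100% = catalytically dead S159A mutant with DMSO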
# SIAE confirm: human SIAE inhibition, confirmation. shares compounds with SIAE inh. SIAE FP-Rh activity-based probe, fluorescence polarization. inhibition, % at 9.66 µM. 2,300 tested, 13% active. AID 1117263;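 active means mean inhibition of the replicates above the hit cutoff set in the primary screen, cut at about 17% in these data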;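 further: 0% = SIAE with DMSO and probe and 100% = probe without SIAE; inhibitors lower polarization as more probe stays unbound to SIAE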
# * = called active by the depositor; nt = no result shown; + = active, no number. In the library only some 1.5% were active in any assay of this set; here they are far more common. Unless noted, no stated cut-off is given here; in the data, active means inhibition above about 19%; inactive means the rest.
SMILES,mABHD4 FP,HTRA1 inhibitor,SIAE inh,DAGLB inh,TCR-CD3 inh,BSA probe FL,TCR-CD3 conf,ABHD4 confirm,SIAE confirm
CCOC(=O)c1c(C)[nH]c(C(=O)COC(=O)c2cnccn2)c1C,21,0,20*,-3,38*,-1,6,nt,-1
O=C(NNC(=O)c1ccc2ccccc2c1O)Nc1ccc(F)cc1,7,4,26*,4,32*,-5,29*,nt,2
COc1ccccc1C(=O)NNC(=O)c1ccc2ccccc2c1O,25,6,20*,6,32*,1,38*,nt,5
O=C1NC(=O)C(c2ccccc2[N+](=O)[O-])=C1Nc1ccc(O)c(Cl)c1,43*,27,19*,8,20*,-16,-3,3,-1
COC(=O)[C@]12C[C@H](CC(=O)NCCCCc3ccccc3)C(=O)N(Cc3ccccc3)C1=C[C@H](C1CCCC1)O[C@@H]2C,-3,nt,7,nt,-3,nt,nt,nt,nt
CCN1CCc2c(sc(NC(=O)c3ccc4ccccc4c3)c2C(N)=O)C1,-4,-33,-11,0,1,nt,nt,nt,nt
Cc1ccccc1-c1ccc2c(c1)[C@@H]1C[C@H](N(C)CC3CCCCC3)[C@H]([C@H](C)O)CN1CC2,2,nt,1,nt,-1,nt,nt,nt,nt
CC(=O)[C@@]1(O)Cc2c(O)c3c(c(O)c2[C@H](O[C@H]2C[C@H](N)[C@H](O)[C@H](C)O2)C1)C(=O)c1ccccc1C3=O,101*,nt,81*,nt,175*,+,167*,nt,81*
O=C(NCC1CC1)c1ccc2nc([C@@H]3O[C@H](CO)[C@H](O)[C@H](O)[C@H]3O)[nH]c2c1,-7,nt,1,nt,0,nt,nt,nt,nt
Nc1cc2nc3ccccc3oc-2cc1=O,47*,30,20*,4,23*,1,15,29,7
COc1ccc(-c2sc3ccc(OC)cc3c2C#CCCO)cc1,nt,-55,nt,-8,nt,nt,nt,nt,nt
O=c1c2c([N+](=O)[O-])cc([N+](=O)[O-])cc2sn1Cc1ccccc1,32*,9,25*,7,0,nt,nt,26,20*
CC(=O)c1c(C)[nH]c(C(=O)OCC(=O)NCc2ccc(Cl)cc2)c1C,13,-29,24*,0,23*,1,0,nt,-7
CCO/C(C)=N/Oc1cccc(N(C)C)c1,43*,nt,23*,nt,26*,10,2,nt,12
Nc1ccn([C@@H]2O[C@H](C(=O)N[C@H](Cc3ccccc3)C(=O)NCc3cccc4c3OCO4)[C@@H](O)[C@H]2O)c(=O)n1,-1,nt,7,nt,2,nt,nt,nt,nt
COCCNc1oc(-c2ccc(C)cc2)nc1C#N,-9,-3,-3,-2,1,nt,nt,nt,nt
O=C(O)c1cn(-c2ccc(F)cc2)c2cc(N3CCNCC3)c(F)cc2c1=O,-10,3,-2,1,5,nt,nt,nt,nt
Cc1nn(C)c(C)c1N1C(=O)c2cccc3c(N)ccc(c23)C1=O,43*,27,28*,-153,49*,57*,47*,39*,21*
COC(=O)[C@]12C[C@H](CC(=O)N3CCN(C(=O)c4ccco4)CC3)C(=O)N(Cc3cccc4ccccc34)C1=C[C@H](C(C)C)O[C@@H]2C1CC1,-7,nt,6,nt,nt,nt,nt,nt,nt
CN(C)C(=O)c1cccc(-c2cnc3c(NC=O)cc(-c4ccccc4N(C)C)cn23)c1,74*,nt,29*,nt,42*,21,16,71*,2
O=C(N[C@H](C(=O)N1CCC[C@H]1C(=O)NC1CCCC1)c1ccccc1)c1ccc(Cl)cc1Cl,4,nt,-4,nt,3,nt,nt,nt,nt
COn1c2c(c3c4no[n+]([O-])c4ccc31)CCCC2,3,-4,1,-2,1,nt,nt,nt,nt
COc1cccc(OCC(=O)NNC(=O)c2ccc3ccccc3c2O)c1,23,25,19*,7,44*,-6,39*,nt,0
O=C(Nc1nc(-c2cccnc2)cs1)c1cccc([N+](=O)[O-])c1,-2,-1,-4,1,-3,nt,nt,nt,nt
C/C(=N\NC(=S)NCCc1ccccc1)c1ccc(O)cc1O,14,29,17*,3,28*,-16,8,nt,20*
SMILES,mABHD4 FP,HTRA1 inhibitor,SIAE inh,DAGLB inh,TCR-CD3 inh,BSA probe FL,TCR-CD3 conf,ABHD4 confirm,SIAE confirm
CCOC(=O)[C@@]12CCC3=C1N(CCC3)C(=O)[C@H](CC(=O)NCCC(C)C)C2,-4,nt,-3,nt,nt,nt,nt,nt,nt
N#CCCN(CCC#N)C(=O)C1c2ccccc2Oc2ccccc21,103*,31,67*,-5,124*,11,8,2,3
Cc1cc(=O)[nH]c(N/N=C/c2c[nH]c3ccccc23)n1,-1,3,-2,2,-10,nt,nt,nt,nt
COc1ccc(OC)c(Nc2nc(NCCO)c3ccccc3n2)c1,3,10,5,3,2,nt,nt,nt,nt
Nc1ccn([C@@H]2O[C@H](C(=O)N[C@H](Cc3ccccc3)C(=O)N3CCN(CC(=O)N4CCCC4)CC3)[C@@H](O)[C@H]2O)c(=O)n1,1,nt,6,nt,-2,nt,nt,nt,nt
O=c1c(O)c(-c2ccc(O)c(O)c2)oc2cc(O)cc(O)c12,34*,21,18*,6,19*,-20,18,33*,4
O=C(CCc1ccccc1-c1ccccc1CCNC(=O)c1cccc(F)c1)NCc1ccccc1,1,nt,1,nt,nt,nt,nt,nt,nt
COc1cc(C=NNC(=O)Cn2nc(C)cc2C)ccc1OC(=O)C1CC1,20,25,20*,-3,30*,1,4,nt,0
CN(CCC#N)C(=O)COC(=O)c1c2c(nc3ccccc13)/C(=C\c1ccco1)CC2,45*,30,19*,2,34*,-11,34*,-9,6
CC(C)CN1C(=O)C[C@@]2(C(=O)N(C)c3ccc(NC(=O)C(C)(C)C)cc32)C1c1ccccc1 (some centres not stated),7,nt,11,nt,nt,nt,nt,nt,nt
CC(C)C[C@@H]1CN=C(N)N1C[C@@H]1CCCN1C[C@H](C)N1C[C@@H](Cc2ccccc2)N(CCc2ccc(Cl)c(Cl)c2)C1=N,nt,6,nt,2,nt,nt,nt,nt,nt
Cc1cc2ccccc2n1CCNC(=O)c1ccc(S(=O)(=O)N2CCCCC2)cc1,58*,27,37*,6,63*,5,6,193*,-3
O=C(Cc1ccccc1)NNC(=S)NC(=O)c1cccnc1,1,nt,17*,nt,27*,-6,21*,nt,2
O=C(N/N=C/c1cc(Br)cc(Br)c1O)c1cccc(N2CCCC2=O)c1,12,18,41*,3,37*,-14,48*,nt,20*
COc1cc2ccc(=O)oc2c(O)c1O,32*,11,26*,1,11,nt,nt,6,15
Nc1cnccc1C(=O)O,86*,20,20*,-7,65*,33*,25*,22,5
CC(C)C[C@@H](COCc1cccc(C(F)(F)F)c1)N1CCN(C(=O)c2ccc(C(F)(F)F)cc2)CCC1=O,-8,nt,6,nt,-3,nt,nt,nt,nt
CCOC(=O)[C@]12CCCC=C1N(CCCOC)C(=O)[C@@H]2CC(=O)NCC12CC3CC(CC(C3)C1)C2,2,nt,6,nt,nt,nt,nt,nt,nt

# Screens (PubChem)
